From ChEMBL document CHEMBL4602718, “Mechanism of Action of an EPAC1-Selective Competitive Partial Agonist” (J Med Chem, 2020)
Each block holds one compound with its values, some of them ahead of it. The source made the active and inactive calls. No cut-off for these calls is given here.

Tests used:
[1] = target: T1, Rap guanine nucleotide exchange factor 3 (Homo sapiens) (UniProt O95398); assay: Binding affinity to GST-tagged human EPAC1 CNBD (149 to 318 residues)expressed in Escherichia coli BL21 (DE3) assessed as induction Intermolecular NOEs peaks in PBC and BBR residues by 15N-NOESY-HSQC NMR spectroscopy
T1 sequence (whole entry): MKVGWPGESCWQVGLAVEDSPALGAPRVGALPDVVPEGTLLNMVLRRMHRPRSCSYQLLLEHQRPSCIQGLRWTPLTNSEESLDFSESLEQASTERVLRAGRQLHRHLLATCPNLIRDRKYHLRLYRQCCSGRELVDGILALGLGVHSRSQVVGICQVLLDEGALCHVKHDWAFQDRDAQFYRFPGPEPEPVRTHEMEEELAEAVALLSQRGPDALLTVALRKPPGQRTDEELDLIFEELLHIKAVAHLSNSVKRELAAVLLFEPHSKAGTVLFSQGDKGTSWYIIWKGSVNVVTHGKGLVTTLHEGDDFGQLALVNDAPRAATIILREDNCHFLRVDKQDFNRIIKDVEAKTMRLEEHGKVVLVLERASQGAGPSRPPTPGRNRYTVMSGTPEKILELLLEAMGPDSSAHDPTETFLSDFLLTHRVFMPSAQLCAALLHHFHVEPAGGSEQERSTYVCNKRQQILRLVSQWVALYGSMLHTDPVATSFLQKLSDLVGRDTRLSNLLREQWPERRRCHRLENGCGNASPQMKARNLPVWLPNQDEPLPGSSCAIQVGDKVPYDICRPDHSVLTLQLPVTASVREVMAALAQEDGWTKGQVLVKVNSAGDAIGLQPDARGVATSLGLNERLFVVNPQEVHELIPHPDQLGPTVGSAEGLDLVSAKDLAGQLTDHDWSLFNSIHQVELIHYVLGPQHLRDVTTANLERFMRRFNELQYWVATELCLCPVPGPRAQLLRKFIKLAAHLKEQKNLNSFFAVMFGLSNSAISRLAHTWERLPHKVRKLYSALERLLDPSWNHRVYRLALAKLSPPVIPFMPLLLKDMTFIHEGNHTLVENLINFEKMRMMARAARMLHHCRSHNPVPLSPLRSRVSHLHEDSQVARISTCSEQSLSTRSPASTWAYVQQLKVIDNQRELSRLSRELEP

[2] = target: T1, Rap guanine nucleotide exchange factor 3 (Homo sapiens); assay: Binding affinity to GST-tagged human EPAC1 CNBD (149 to 318 residues)expressed in Escherichia coli BL21 (DE3) assessed as binding to R279 Guanidinium residue by guanidinium HSQC NMR spectroscopy
How it was run: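 Human EPAC1 residues 149–318, wild type and R279A mutant, expressed GST-tagged in E. coli BL21(DE3) in 15N or 15N/13C M9 medium. GST tag removed by thrombin; protein purified by glutathione and anion-exchange steps. Guanidinium HSQC spectra of apo or ligand-saturated protein recorded at 700 MHz and 306 K in 50 mM Tris, 50 mM NaCl, 1 mM DTT, pH 7.6. Ligand came from a DMSO-d6 stock, with matching DMSO-d6 added to apo and cAMP-bound controls.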

[3] = target: T2, Rap guanine nucleotide exchange factor 3 (Homo sapiens, UniProt O95398); assay: Binding affinity to GST-tagged human EPAC1 CNBD (149 to 318 residues) expressed in Escherichia coli BL21 (DE3) incubated for 30 mins by 8-NBD-cAMP based competitive fluorescence assay
T2 sequence (O95398 whole entry): T1 sequence (whole entry)

[4] = target: Rap guanine nucleotide exchange factor 3 (Homo sapiens, UniProt O95398, L273W); assay: Binding affinity to GST-tagged human EPAC1 L273W mutant expressed in Escherichia coli BL21 (DE3) incubated for 30 mins by 8-NBD-cAMP based competitive fluorescence assay
Sequence of Rap guanine nucleotide exchange factor 3 (Homo sapiens, UniProt O95398, L273W) (O95398 whole entry L273W): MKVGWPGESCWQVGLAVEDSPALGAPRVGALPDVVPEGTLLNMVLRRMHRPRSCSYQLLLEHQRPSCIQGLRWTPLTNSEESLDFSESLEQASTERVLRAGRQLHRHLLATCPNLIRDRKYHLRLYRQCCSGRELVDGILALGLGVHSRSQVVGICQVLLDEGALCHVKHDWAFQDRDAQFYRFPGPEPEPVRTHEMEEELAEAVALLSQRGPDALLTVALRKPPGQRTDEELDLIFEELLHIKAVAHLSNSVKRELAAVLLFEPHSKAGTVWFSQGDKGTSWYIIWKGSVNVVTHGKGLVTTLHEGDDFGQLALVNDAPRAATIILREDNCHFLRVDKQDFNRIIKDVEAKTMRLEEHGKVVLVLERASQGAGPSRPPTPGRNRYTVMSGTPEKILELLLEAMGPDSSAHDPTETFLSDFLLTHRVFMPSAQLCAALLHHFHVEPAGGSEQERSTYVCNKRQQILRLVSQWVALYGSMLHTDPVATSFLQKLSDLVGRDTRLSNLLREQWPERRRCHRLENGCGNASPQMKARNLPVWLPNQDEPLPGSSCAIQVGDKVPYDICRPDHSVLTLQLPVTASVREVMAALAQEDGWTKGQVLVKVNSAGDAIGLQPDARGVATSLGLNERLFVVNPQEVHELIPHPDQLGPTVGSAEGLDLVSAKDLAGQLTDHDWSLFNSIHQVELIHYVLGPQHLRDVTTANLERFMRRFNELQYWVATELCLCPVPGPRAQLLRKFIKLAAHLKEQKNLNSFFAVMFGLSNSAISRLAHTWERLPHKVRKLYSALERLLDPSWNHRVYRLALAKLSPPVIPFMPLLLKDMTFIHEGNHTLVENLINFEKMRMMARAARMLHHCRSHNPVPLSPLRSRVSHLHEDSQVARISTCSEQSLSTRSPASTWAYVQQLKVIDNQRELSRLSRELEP
How it was run: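 Competitive displacement of 8-NBD-cAMP from the L273W mutant of the 149–318 construct, titrating ligand in Tris pH 7.6 buffer. […] Percent bound 8-NBD-cAMP was plotted against total ligand and fitted to a competitive-binding cubic solution to give Kd.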

[5] = target: T1, Rap guanine nucleotide exchange factor 3 (Homo sapiens); assay: Binding affinity to GST-tagged human EPAC1 CNBD (149 to 318 residues)expressed in Escherichia coli BL21 (DE3) assessed as induction of perturbation of allosteric network sites by CHESCA method
[6] = target: T1, Rap guanine nucleotide exchange factor 3 (Homo sapiens); assay: Binding affinity to GST-tagged human EPAC1 CNBD (149 to 318 residues)expressed in Escherichia coli BL21 (DE3) assessed as compound binding to base binding region incubated for 30 mins by CHESPA method
[7] = target: T1, Rap guanine nucleotide exchange factor 3 (Homo sapiens); assay: Binding affinity to GST-tagged human EPAC1 CNBD (149 to 318 residues)expressed in Escherichia coli BL21 (DE3) assessed as induction of conformational changes in compound by NOESY NMR spectroscopy
[8] = target: T1, Rap guanine nucleotide exchange factor 3 (Homo sapiens); assay: Binding affinity to GST-tagged human EPAC1 CNBD (149 to 318 residues)expressed in Escherichia coli BL21 (DE3) assessed as compound binding to cAMP-binding sites incubated for 30 mins by CHESPA method
[9] = target: T1, Rap guanine nucleotide exchange factor 3 (Homo sapiens); assay: Binding affinity to GST-tagged human EPAC1 CNBD (149 to 318 residues)expressed in Escherichia coli BL21 (DE3) assessed as compound binding to phosphate binding cassette region incubated for 30 mins by CHESPA method
[10] = target: T1, Rap guanine nucleotide exchange factor 3 (Homo sapiens); assay: Binding affinity to GST-tagged human EPAC1 CNBD (149 to 318 residues) expressed in Escherichia coli BL21 (DE3) incubated for 30 mins by 1H,15N-HSQC NMR spectroscopy
[11] = target: T1, Rap guanine nucleotide exchange factor 3 (Homo sapiens); assay: Binding affinity to GST-tagged human EPAC1 CNBD (149 to 318 residues)expressed in Escherichia coli BL21 (DE3) by STD and guanidinium HSQC NMR analysis

SMILES: COc1ccc(OC)c(S(=O)(=O)NC(=O)COc2ccc3ccccc3c2)c1
Activity [1]: Active

SMILES: COc1ccc(S(=O)(=O)NC(=O)COc2ccc3ccccc3c2)c(OC)c1
Activity [1]: Active

SMILES: Nc1ncnc2c1ncn2[C@@H]1O[C@@H]2CO[P@@](O)(=S)O[C@H]2[C@H]1O
Activity [2]: Active

Kd [3]: 6.6 µM
Kd [4]: 4.9 µM
Activity [2]: Active
Activity [5]: Active
Activity [6]: Active
Activity [8]: Active
Activity [9]: Active
Activity [10]: Active
Activity [11]: Active
SMILES: Cc1ccc(S(=O)(=O)NC(=O)COc2ccc3ccccc3c2)c(C)c1
Activity [1]: Active
Activity [7]: Active

SMILES: COc1ccc(S(=O)(=O)NC(=O)COc2ccc3ccccc3c2)cc1OC
Activity [1]: Active
